# Assays:
# [1] = biological target: T1, 5-hydroxytryptamine receptor 6 (Homo sapiens, UniProt P50406); assay: Displacement of [3H]LSD from human 5-hydroxytryptamine 6 receptor expressed in HeLa cells; format: cell-based
# Outline: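 Human cloned 5-HT6 receptor expressed in HeLa cells. Binding measured by [3H]LSD displacement and reported as pKi. Each value is the mean of at least three experiments, each within 0.3 of the mean.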
# [2] = biological target: 5-hydroxytryptamine receptor 6 (Rattus norvegicus) (UniProt P31388); assay: (§1) In vivo binding assay against rat 5-hydroxytryptamine 6 receptor using [125I]-SB-258,585; format: functional, organism-based
# Sequence of 5-hydroxytryptamine receptor 6 (Rattus norvegicus) (P31388 whole entry): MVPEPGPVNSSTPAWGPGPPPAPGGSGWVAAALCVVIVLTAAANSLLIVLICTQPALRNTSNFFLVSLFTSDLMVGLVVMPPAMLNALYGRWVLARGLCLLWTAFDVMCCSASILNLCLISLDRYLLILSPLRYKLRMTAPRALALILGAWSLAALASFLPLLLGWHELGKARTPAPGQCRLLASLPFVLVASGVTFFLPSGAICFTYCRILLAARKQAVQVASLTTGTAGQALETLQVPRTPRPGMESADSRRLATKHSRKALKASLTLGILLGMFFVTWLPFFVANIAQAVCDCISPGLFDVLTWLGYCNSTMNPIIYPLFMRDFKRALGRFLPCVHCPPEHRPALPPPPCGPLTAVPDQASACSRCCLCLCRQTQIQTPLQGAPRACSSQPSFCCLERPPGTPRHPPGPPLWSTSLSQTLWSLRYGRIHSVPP
# Outline: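 Ex vivo assay. Rats were given vehicle or antagonist orally with a 4 h pretreatment, then killed. Striatum was removed and homogenised, and a binding assay with a selective 5-HT6 radioligand was run on the tissue. Potency is expressed as oral ED50 (mg/kg).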
# [3] = biological target: 5-hydroxytryptamine receptor 6 (Rattus norvegicus, UniProt P31388); assay: Binding affinity against 5-hydroxytryptamine 6 receptor of rat striatum; format: tissue-based
# Sequence of 5-hydroxytryptamine receptor 6 (Rattus norvegicus, UniProt P31388) (P31388 whole entry): as above
# [4] = biological target: T1, 5-hydroxytryptamine receptor 6; assay: Binding affinity against 5-hydroxytryptamine 6 receptor of human caudate
# [5] = biological target: T1, 5-hydroxytryptamine receptor 6; conditions: HeLa
# [6] = biological target: 5-hydroxytryptamine receptor 6 (Rattus norvegicus) (UniProt P31388); assay: as §1; format: organism-based
# Outline: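 Ex vivo assay: rats were dosed orally with vehicle or antagonist and killed after a 4 h pretreatment. Striatum was removed and homogenised, and a binding assay with the selective 5-HT6 radioligand was run on the tissue. ED50 was expressed as mg/kg po.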
# T1 sequence (P50406 whole entry): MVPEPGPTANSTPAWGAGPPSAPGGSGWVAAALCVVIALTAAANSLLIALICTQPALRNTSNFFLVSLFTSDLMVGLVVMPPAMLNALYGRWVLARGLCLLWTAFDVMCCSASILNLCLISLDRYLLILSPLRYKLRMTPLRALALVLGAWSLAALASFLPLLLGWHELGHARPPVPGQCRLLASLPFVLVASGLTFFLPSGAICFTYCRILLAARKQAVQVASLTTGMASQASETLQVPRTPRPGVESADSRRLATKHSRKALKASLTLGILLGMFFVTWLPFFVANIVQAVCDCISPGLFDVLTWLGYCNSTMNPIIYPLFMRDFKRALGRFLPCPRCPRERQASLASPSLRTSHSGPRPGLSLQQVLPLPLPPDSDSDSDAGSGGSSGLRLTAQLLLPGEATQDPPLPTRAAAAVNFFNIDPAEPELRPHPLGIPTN
SMILES,Ki [1],also measured
O=S(=O)(c1cccc(Cl)c1)n1ccc2c(N3CCNCC3)cccc21,0.251 nM,
Cc1c(S(=O)(=O)n2ccc3c(N4CCNCC4)cccc32)sc2ccc(Cl)cc12,3.16 nM,
O=S(=O)(c1ccccc1)c1coc2c(N3CCNCC3)cccc12,1.26 nM,
O=S(=O)(c1ccccc1Cl)n1ccc2c(N3CCNCC3)c(Cl)ccc21,1 nM,
O=S(=O)(c1ccccc1)c1csc2c(N3CCNCC3)cccc12,0.501 nM,
O=S(=O)(c1cccc2ccccc12)n1ccc2c(N3CCNCC3)c(Cl)ccc21,7.94 nM,
O=S(=O)(c1ccccc1Cl)n1ccc2c(N3CCNCC3)cccc21,0.398 nM,
Cn1cc(S(=O)(=O)c2cccc(Cl)c2)c2cccc(N3CCNCC3)c21,2.51 nM,ED50 [2]: 5 mg/kg
O=S(=O)(c1cccc(Cl)c1)n1cc(Cl)c2c(N3CCNCC3)cccc21,0.316 nM,
O=S(=O)(c1ccc(Cl)cc1)n1ccc2c(N3CCNCC3)cccc21,2 nM,
O=S(=O)(c1cccc(Cl)c1)n1ccc2c(N3CCNCC3)ccc(Cl)c21,0.316 nM,
O=S(=O)(c1ccccn1)n1ccc2c(N3CCNCC3)cccc21,1 nM,
O=S(=O)(c1ccc(Cl)cc1)n1ccc2c(N3CCNCC3)c(Cl)ccc21,6.31 nM,
O=S(=O)(c1cccc(Cl)c1)n1ccc2c(N3CCNCC3)c(Cl)ccc21,2.51 nM,Ki [3]: 12.6 nM; Ki [4]: 7.94 nM; ED50 [2]: 3 mg/kg; pKb [5]: 7.2
Cc1cn(S(=O)(=O)c2cccc(Cl)c2)c2cccc(N3CCNCC3)c12,0.631 nM,
O=S(=O)(c1ccccc1)c1c[nH]c2c(N3CCNCC3)ccnc12,7.94 nM,
Cc1cc2c(N3CCNCC3)cccc2n1S(=O)(=O)c1cccc(Cl)c1,0.398 nM,
N#Cc1ccc2c(ccn2S(=O)(=O)c2cccc(Cl)c2)c1N1CCNCC1,5.01 nM,
O=S(=O)(c1ccc2ccccc2c1)n1ccc2c(N3CCNCC3)c(Cl)ccc21,25.1 nM,
O=S(=O)(c1ccccc1)c1c[nH]c2c(N3CCNCC3)nccc12,25.1 nM,
O=S(=O)(c1cccc(Cl)c1)c1c[nH]c2c(N3CCNCC3)cccc12,0.316 nM,
COc1ccc(NS(=O)(=O)c2sc3ccc(Cl)cc3c2C)cc1N1CCNCC1,,ED50 [6]: 11 mg/kg
O=S(=O)(c1ccccc1)n1ccc2c(N3CCNCC3)c(Cl)ccc21,1.58 nM,
O=S(=O)(c1ccccn1)n1ccc2c(N3CCNCC3)c(Cl)ccc21,0.501 nM,
